Experimental data gathered from unrelated publications.
Protocols differ between the studies behind these lines.
Target: Dual specificity protein kinase CLK4 (CLK4, Homo sapiens, UniProt Q9HAZ1)

Cc1ccc(NC(=O)c2ccc(C)c(C(F)(F)F)c2)cc1C#Cc1nn(C2CCC(O)CC2)c2ncnc(N)c12 (stereo not drawn)
remaining signal (cell-free assay; 10 µM): 58%

COc1cc(-c2cc(-c3ccc(N4CCNCC4)cc3)cnc2C)cc(OC)c1OC
inhibition (enzyme activity, inhibitor; 1 µM): 7%

Cc1sc(C(=O)NC2COC2)cc1-n1cc(NC(=O)Nc2c(F)cccc2Cl)cn1
remaining activity (enzyme activity, inhibitor; 10 µM): 102%

CC(C)(C)c1nc2c(s1)c1nc(N)ncc1c1ccc(NS(=O)(=O)c3c(F)cccc3F)c(F)c12
remaining activity (enzyme activity, inhibitor, radiometric; 1 µM): 81%

CN(c1ccnc(CNc2nc(Nc3ccc4c(c3)CC(=O)N4)ncc2C(F)(F)F)n1)S(C)(=O)=O
remaining binding (binding, competition with immobilised ligand; 1 µM): 1.4%

O=C(CSc1nc2nccnc2c(=O)n1CCc1ccccc1)Nc1nccs1
inhibition (enzyme activity, inhibitor; 10 µM): 5%

CCCOc1ccc([C@@H]2[C@@H](C(=O)O)[C@H](c3ccc4c(c3)OCO4)CN2CC(=O)Nc2c(CC)cccc2CC)cc1
remaining binding (cell-free assay, competition with immobilised ligand; 1 µM): 89%

O=C1Nc2ccc(Cl)cc2C1=Cc1cc(Cl)c(O)c(Cl)c1
remaining signal (cell-free assay; 0.5 µM): 60.7%

O=C(Nc1cccnn1)N1CCC(=Cc2cccc(Oc3ccc(C(F)(F)F)cn3)c2)CC1
remaining binding (cell-free assay, competition with immobilised ligand; 1 µM): 70%

Oc1ccc(-c2nc(-c3ccncc3)c(-c3ccc(F)cc3)[nH]2)cc1
remaining signal (cell-free assay; 0.5 µM): 106%

CC(C)(O)[C@H]1CC[C@H](Nc2ccc3ncc(-c4cccc(C(F)(F)F)c4)n3n2)CC1
remaining activity (enzyme activity, inhibitor; 1 µM): 21.3%

CCN(CC)CCNC(=O)c1c(C)[nH]c(/C=C2\C(=O)Nc3ccc(F)cc32)c1C
remaining signal (cell-free assay; 0.5 µM): 26.3%

NS(=O)(=O)c1cc(NC(=O)Cc2ccccc2)ccc1Oc1cccc(Cl)c1
remaining binding (cell-free assay, competition with immobilised ligand; 1 µM): 83%

Cn1cnc(Br)c1C1=CN(c2ncnc3[nH]cnc23)CCS1
inhibition (enzyme activity, inhibitor, radiometric; 50 nM): 24%

Cc1ccc(C(=O)Nc2ccc(CN3CCN(C)CC3)c(C(F)(F)F)c2)cc1C#Cc1cnc2cccnn12
remaining activity (enzyme activity, inhibitor; 23.5 nM): 54%

Oc1cccc(-c2nc(N3CCOCC3)c3oc4ncccc4c3n2)c1
remaining signal (cell-free assay; 0.5 µM): 81.5%

CCOCCn1cc(C(=O)Nc2ccc(-n3nc(-c4cccnc4)cc3C(F)(F)F)cn2)ccc1=O
remaining binding (cell-free assay, competition with immobilised ligand; 1 µM): 100%

CCN1/C(=C/C(C)=O)Sc2ccc(OC)cc21
remaining signal (cell-free assay; 0.5 µM): 18.5%

CCCCN(CCCC)C(=O)CN1C[C@@H](c2cc(OC)c3c(c2)OCO3)[C@H](C(=O)O)[C@H]1CC(C)(C)CCC
remaining binding (cell-free assay, competition with immobilised ligand; 1 µM): 72.4%

Cc1cnc(NC2CCOCC2)nc1-n1cnc(C(=O)NC(CN)c2cc(F)cc(Cl)c2)c1 (stereo not drawn)
remaining activity (enzyme activity, inhibitor, radiometric; 1 µM): 63%

Cn1cncc1C1=CN(c2ncnc3[nH]cnc23)CCS1
inhibition (enzyme activity, inhibitor, radiometric; 50 nM): 27.1%
